In publication PMC5915676 (Cell chemical biology, 2016):
Changes are numbered by the printed parent chain. “Also recorded” adds a separate entry of the source. Like-named read-outs stand apart in the source and are kept apart here.

Legend:
[1] = system: serine biosynthesis pathway in SKOV3 GFP KO cells; experiment: U-13C-glucose stable isotope labeling, LC-HRMS; format: cell-based, human
PHGDH = target: T1, PHGDH (Homo sapiens, UniProt O43175); experiment: PHGDH enzyme assay coupled with PSAT1 reaction; format: biochemical
T1 sequence (O43175 1-533): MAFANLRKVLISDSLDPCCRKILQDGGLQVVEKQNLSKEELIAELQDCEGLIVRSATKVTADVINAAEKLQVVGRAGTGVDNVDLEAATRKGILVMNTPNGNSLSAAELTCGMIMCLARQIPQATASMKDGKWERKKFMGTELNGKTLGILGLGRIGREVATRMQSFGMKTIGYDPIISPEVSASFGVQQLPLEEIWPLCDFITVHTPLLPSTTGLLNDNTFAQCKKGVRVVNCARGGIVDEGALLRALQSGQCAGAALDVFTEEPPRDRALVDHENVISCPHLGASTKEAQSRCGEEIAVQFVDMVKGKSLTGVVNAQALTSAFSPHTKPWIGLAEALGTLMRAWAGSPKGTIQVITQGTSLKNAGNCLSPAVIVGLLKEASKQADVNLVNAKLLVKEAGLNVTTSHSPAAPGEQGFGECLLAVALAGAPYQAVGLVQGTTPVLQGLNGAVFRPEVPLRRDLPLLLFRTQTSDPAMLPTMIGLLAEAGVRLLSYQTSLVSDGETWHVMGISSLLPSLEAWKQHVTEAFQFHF
How it was run: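 Full-length human PHGDH and PSAT1 were His-purified from E. coli BL21(DE3) (pET21a(+)) by Ni-NTA then gel filtration. PHGDH activity was measured coupled to the upstream PSAT1 reaction. For cofactor competition, enzyme was preincubated 10 min at 25°C with NADH and compound, and Pser was added to start the reaction. For combinations, fixed first-compound levels (0–200 μM) were mixed with second-compound series (0–200 μM) and preincubated with enzyme.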

MCF-10A cells = experiment: MTT cell viability assay; format: cell-based, human
MDA-MB-231 cells = experiment: MTT cell viability assay; format: cell-based, human; conditions: read-out: EC50 (cell viability), MDA-MB-231, 72 h
SKOV3 PHGDH KO cells = experiment: 6-day proliferation assay; format: cell-based, human; conditions: 50 μM PKUMDL-WQ-2201, 6 days
How it was run: (§1)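 SKOV3 control (sgRNA against GFP) and PHGDH knockout cells were used. Knockout was made by lentiCRISPR with an exon 8 sgRNA, puromycin selection and single-cell clones, and was western-validated. Cells were grown in RPMI-1640 with 10% FBS and plated at 10,000 cells/well in triplicate. After 24 h they received DMSO or compound, and viable cells were counted daily for 6 days by trypan-blue exclusion on a hemocytometer. Data are mean ± SEM, n=3 biological replicates, two-tailed Student's t-test.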

PHGDH mutant T59A = target: T2, PHGDH mutant T59A (Homo sapiens, UniProt O43175, T60A); experiment: PHGDH enzyme assay, mutant T59A; format: biochemical; conditions: read-out: IC50, PHGDH enzyme inhibition
T2 sequence (O43175 1-533 T60A): T1 sequence (O43175 1-533) with T60A
How it was run: (§2)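 Point mutants were made by QuikChange site-directed mutagenesis of pET-21a(+) wild-type human PHGDH and sequence-verified. Each was expressed in E. coli and purified like the wild type, then assayed for activity and inhibition in the same PSAT1-coupled PHGDH assay.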

MDA-MB-231 xenografts = experiment: MDA-MB-231 xenograft mouse model; format: in vivo, NOD.CB17 Scid/J mice; conditions: 20 mg/kg/day IP
HCC70 cells = experiment: MTT cell viability assay; format: cell-based, human; conditions: read-out: EC50, antitumor activity (cell viability), HCC70, 72 h
MDA-MB-468 cells [2] = experiment: MTT cell viability assay; format: cell-based, human; conditions: read-out: EC50, antitumor activity (cell viability), MDA-MB-468, 72 h
[3] = Body weight of xenograft mice during treatment; format: in vivo; conditions: over the course of the xenograft experiments
[4] = system: panel of cancer cell lines along with one immortalized human breast epithelial cell line; experiment: MTT cell viability assay, cell line panel; format: cell-based
PHGDH mutant T56AK57A = target: T3, PHGDH mutant T56AK57A (Homo sapiens, UniProt O43175, K58A/T57A); experiment: PHGDH enzyme assay, mutant T56AK57A; format: biochemical; conditions: read-out: IC50, PHGDH enzyme inhibition
T3 sequence (O43175 1-533 T57A/K58A): T1 sequence (O43175 1-533) with T57A, K58A
How it was run: as §2

MCF-7 cells = experiment: MTT cell viability assay; format: cell-based, human; conditions: read-out: EC50 (cell viability), MCF-7, 72 h
MDA-MB-468 xenografts = experiment: MDA-MB-468 xenograft mouse model; format: in vivo, NOD.CB17 Scid/J mice; conditions: 20, 10 and 5 mg/kg/day IP, 30 days of drug delivery, vs vehicle
ZR-75-1 cells = experiment: MTT cell viability assay; format: cell-based, human; conditions: selectivity, PHGDH amplified vs non-dependent line
[5] = system: SKOV3 GFP KO control cells; experiment: 6-day proliferation assay; format: cell-based, human; conditions: 50 μM PKUMDL-WQ-2201, 6 days
How it was run: as §1

MDA-MB-468 cells [6] = conditions: 30 μM, ref Mullarky et al., 2016, cited from earlier work
[7] = ref Mullarky et al., 2016; cited from earlier work
[8] = 37 μM PKUMDL-WQ-2101, 291 μM PKUMDL-WQ-2201, 24 h treatment

## CCNC(=S)N/N=C/c1ccc(-c2ccc(C(=O)O)c(Cl)c2)o1 [PKUMDL-WQ-2201]
[1]; [8]
  m+2, m+6 and m+7 glucose labeling in UTP and ATP: decreases
  m+2 glucose incorporation into glutathione: decreases in m+2
[1]; about IC50 (37 μM PKUMDL-WQ-2101, 291 μM PKUMDL-WQ-2201), 24 h treatment
  reduction of glucose incorporation into serine and glycine: more than 50%
PHGDH; PKUMDL-WQ-2101 kept at 25 μM, PKUMDL-WQ-2201 1 to 200 μM
  combination effect on PHGDH inhibition (Combination Index): synergistic interactions
PHGDH; PKUMDL-WQ-2202 kept at 25 μM, PKUMDL-WQ-2201 varied
  combination effect on PHGDH inhibition (Combination Index): antagonism
PHGDH; compound 50 μM, NADH 5 to 40 μM
  competition with cofactor NADH: did not bound in the cofactor site
PHGDH; read-out: IC50, PHGDH enzyme inhibition, WT PHGDH
  IC50: 35.7 ± 8.6 µM
MCF-10A cells
  cytotoxic effects: weak cytotoxic effects
MDA-MB-231 cells
  EC50: > 200 µM
SKOV3 PHGDH KO cells
  cell growth: remained unaffected
PHGDH mutant T59A
  IC50: 69 ± 40 µM
MDA-MB-231 xenografts
  tumor growth: neither PKUMDL-WQ-2101 nor PKUMDL-WQ-2201 affected tumor growth
HCC70 cells
  EC50: 10 µM
MDA-MB-468 cells [2]
  EC50: 6.9 µM
[3]
  body weight (tolerability): able to maintain normal body weight
[4]; lines other than ZR-75-1
  bioactivity in the other three PHGDH non-amplified breast cancer cell lines: No bioactivities
[4]; read-out: EC50 in PHGDH amplified breast cancer cells, serine-replete media
  EC50: < 10 µM
PHGDH mutant T56AK57A
  IC50: > 300 µM
MCF-7 cells
  EC50: > 200 µM
MDA-MB-468 xenografts
  tumor growth: substantial inhibitory effects; also recorded: significantly suppressed the growth of tumors
ZR-75-1 cells
  fold more active in MDA-MB-468 and HCC70 than in ZR-75-1: 13- to 18 fold
[5]
  cell growth: suppressed

## CBR-5884
MDA-MB-468 cells [6]; serine-deplete media
  inhibition of growth of MDA-MB-468 cells: 80% to 90%
MDA-MB-468 cells [6]; serine-replete media
  inhibition of growth of MDA-MB-468 cells: 35% to 60%
[7]
  stability in mouse plasma: unstable in mouse plasma
